Values belong to the molecule of their own block, whether it stands above or below them.
What was measured:
[1] = molecular target: T1, 5-hydroxytryptamine receptor 1A (Rattus norvegicus, UniProt P19327); assay: Binding affinity towards 5-hydroxytryptamine 1A receptor in rat hypocampus membrane using [3H]8-OH-DPAT as radioligand; format: cell membranes
T1 sequence (P19327 whole entry): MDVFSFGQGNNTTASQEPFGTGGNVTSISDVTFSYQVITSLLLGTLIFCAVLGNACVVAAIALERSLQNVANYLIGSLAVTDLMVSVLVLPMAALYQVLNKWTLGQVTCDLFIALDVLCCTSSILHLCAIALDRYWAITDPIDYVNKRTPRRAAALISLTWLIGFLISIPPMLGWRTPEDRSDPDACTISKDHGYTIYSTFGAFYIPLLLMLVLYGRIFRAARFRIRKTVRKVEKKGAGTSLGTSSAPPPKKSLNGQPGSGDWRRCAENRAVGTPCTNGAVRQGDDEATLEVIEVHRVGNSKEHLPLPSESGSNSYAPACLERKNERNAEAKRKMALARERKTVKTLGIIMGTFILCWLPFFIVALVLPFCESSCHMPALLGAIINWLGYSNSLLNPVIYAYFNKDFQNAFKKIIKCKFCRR
Outline: (§1)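 Rat brain membranes (native receptors): cerebral cortex for α1 with [3H]prazosin (79.2 Ci/mmol) and α2 with [3H]rauwolscine (80.5 Ci/mmol); hippocampus for 5-HT1A with [3H]8-OH-DPAT (162.9 Ci/mmol); striatum for D2 with [3H]spiperone (17.7 Ci/mmol). Radioligand competition by test drug; mean ± SE of at least three separate experiments in triplicate.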

[2] = molecular target: T2, Adrenergic receptor alpha-1 (Rattus norvegicus, UniProt P15823+P23944+P43140); assay: pA2 values was evaluated against Alpha-1 adrenergic receptor in the isolated Rat Vas Deferens; format: functional, tissue-based
T2 sequence (P15823 whole entry): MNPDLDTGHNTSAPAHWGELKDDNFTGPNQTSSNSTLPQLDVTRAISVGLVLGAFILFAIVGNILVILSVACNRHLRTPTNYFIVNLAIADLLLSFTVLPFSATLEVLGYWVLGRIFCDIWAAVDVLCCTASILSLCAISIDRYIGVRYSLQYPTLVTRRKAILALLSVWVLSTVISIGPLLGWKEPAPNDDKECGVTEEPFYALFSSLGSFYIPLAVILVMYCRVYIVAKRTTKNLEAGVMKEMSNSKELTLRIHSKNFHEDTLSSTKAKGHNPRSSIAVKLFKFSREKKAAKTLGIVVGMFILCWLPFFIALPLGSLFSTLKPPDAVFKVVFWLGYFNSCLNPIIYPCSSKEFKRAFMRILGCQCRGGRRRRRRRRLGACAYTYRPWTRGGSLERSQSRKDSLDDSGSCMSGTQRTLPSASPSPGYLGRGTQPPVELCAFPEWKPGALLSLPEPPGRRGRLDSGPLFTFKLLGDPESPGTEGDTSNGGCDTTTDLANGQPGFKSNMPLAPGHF
T2 sequence (P23944 whole entry): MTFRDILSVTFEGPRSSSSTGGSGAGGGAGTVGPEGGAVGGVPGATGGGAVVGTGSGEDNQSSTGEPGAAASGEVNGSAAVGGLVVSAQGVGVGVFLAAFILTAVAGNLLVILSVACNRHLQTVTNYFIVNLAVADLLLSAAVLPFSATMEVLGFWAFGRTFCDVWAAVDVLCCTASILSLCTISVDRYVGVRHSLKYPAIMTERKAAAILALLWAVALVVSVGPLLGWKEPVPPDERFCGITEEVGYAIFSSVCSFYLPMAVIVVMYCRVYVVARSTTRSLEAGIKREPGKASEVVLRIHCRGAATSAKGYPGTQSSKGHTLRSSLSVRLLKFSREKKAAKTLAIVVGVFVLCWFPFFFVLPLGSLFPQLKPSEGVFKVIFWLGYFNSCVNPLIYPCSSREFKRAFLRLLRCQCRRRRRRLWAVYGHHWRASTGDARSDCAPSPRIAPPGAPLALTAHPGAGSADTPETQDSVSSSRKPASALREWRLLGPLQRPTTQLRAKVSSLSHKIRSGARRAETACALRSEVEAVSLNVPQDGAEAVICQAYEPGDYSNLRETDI
T2 sequence (P43140 whole entry): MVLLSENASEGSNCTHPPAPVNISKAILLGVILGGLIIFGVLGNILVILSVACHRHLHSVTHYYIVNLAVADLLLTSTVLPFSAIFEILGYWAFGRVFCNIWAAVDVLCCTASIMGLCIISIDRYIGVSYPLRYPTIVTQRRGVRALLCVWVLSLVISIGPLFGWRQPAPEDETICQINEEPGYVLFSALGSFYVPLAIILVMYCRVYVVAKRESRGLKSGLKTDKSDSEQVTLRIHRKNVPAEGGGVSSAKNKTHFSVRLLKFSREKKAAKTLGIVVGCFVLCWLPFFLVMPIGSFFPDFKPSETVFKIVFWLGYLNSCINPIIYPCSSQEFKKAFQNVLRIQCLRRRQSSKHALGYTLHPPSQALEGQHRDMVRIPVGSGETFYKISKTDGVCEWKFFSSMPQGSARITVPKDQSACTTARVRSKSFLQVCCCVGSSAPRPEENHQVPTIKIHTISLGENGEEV
Outline: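 Functional antagonism was measured in isolated tissue. Dose ratios were taken at agonist EC50 values at three antagonist concentrations, each concentration tested five times. pA2 was derived from Schild plots constrained to slope -1 and is reported as mean ± SE of n experiments.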

[3] = molecular target: T3, Alpha-1D adrenergic receptor (Rattus norvegicus, UniProt P23944); assay: Binding affinity towards Alpha-1D adrenergic receptor in rat brain using [3H]prazosin as radioligand; format: tissue-based
T3 sequence (P23944 whole entry): T2 sequence (P23944 whole entry)

[4] = molecular target: T4, Alpha-1A adrenergic receptor (Rattus norvegicus, UniProt P43140); assay: Binding affinity towards Alpha-1A adrenergic receptor in rat hippocampal membranes using [3H]prazosin as radioligand; format: cell membranes, Hippocampus
T4 sequence (P43140 whole entry): T2 sequence (P43140 whole entry)
Outline: (§2)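 Native α1A site from rat hippocampus membranes pretreated with CEC, labelled with [3H]prazosin in competition binding. Mean ± SE of at least three separate experiments, each run in triplicate.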

[5] = molecular target: T5, Alpha-1A adrenergic receptor (Bos taurus, UniProt P18130); assay: Binding affinity towards Alpha-1A adrenergic receptor in bovine brain using [3H]prazosin as radioligand
T5 sequence (P18130 whole entry): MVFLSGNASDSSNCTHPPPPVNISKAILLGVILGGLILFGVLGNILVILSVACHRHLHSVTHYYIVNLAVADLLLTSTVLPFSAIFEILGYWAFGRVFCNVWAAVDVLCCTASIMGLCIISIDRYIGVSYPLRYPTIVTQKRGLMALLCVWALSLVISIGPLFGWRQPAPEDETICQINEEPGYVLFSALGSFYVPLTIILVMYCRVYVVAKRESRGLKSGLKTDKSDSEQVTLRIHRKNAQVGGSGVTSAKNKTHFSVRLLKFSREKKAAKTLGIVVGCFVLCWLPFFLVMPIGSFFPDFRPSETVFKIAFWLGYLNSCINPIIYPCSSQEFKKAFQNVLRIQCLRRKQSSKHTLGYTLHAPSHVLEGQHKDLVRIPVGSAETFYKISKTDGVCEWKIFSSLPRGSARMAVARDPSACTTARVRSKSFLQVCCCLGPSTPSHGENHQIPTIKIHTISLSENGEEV
Outline: (§3)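 Membranes (35-70 µg protein) from COS-7 cells transiently expressing bovine α1a, hamster α1b or rat α1d adrenoceptor. Incubated with 0.3-0.6 nM [3H]prazosin ± displacer in 50 mM Tris-HCl pH 7.4, 10 µM pargyline, 0.1% ascorbic acid, 30 min at 25 °C. Stopped with ice-cold buffer, then rapid filtration. Mean ± SE of ≥3 experiments in triplicate.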

[6] = molecular target: T6, Alpha-1B adrenergic receptor (Rattus norvegicus, UniProt P15823); assay: Binding affinity towards Alpha-1B adrenergic receptor in rat liver using [3H]prazosin as radioligand
T6 sequence (P15823 whole entry): T2 sequence (P15823 whole entry)

[7] = molecular target: T7, Adrenergic receptor alpha-2 (Rattus norvegicus, UniProt P22086+P19328+P22909); assay: (§4) Binding affinity towards Alpha-2 adrenergic receptor in rat cerebral cortex using [3H]rauwolscine as radioligand; format: tissue-based; outline: as §1
T7 sequence (P22086 whole entry): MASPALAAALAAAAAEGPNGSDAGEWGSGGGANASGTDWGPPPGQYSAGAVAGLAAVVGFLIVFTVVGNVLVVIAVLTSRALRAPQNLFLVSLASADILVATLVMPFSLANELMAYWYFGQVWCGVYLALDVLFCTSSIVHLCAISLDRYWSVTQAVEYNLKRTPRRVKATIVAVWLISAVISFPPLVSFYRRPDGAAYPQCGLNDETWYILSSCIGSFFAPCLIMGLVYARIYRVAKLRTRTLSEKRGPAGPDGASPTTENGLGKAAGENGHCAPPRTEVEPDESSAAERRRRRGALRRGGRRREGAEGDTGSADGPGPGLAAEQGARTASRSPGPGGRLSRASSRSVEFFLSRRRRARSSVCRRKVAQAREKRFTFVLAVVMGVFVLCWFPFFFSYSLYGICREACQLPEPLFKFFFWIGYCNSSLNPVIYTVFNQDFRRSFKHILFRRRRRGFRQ
T7 sequence (P19328 whole entry): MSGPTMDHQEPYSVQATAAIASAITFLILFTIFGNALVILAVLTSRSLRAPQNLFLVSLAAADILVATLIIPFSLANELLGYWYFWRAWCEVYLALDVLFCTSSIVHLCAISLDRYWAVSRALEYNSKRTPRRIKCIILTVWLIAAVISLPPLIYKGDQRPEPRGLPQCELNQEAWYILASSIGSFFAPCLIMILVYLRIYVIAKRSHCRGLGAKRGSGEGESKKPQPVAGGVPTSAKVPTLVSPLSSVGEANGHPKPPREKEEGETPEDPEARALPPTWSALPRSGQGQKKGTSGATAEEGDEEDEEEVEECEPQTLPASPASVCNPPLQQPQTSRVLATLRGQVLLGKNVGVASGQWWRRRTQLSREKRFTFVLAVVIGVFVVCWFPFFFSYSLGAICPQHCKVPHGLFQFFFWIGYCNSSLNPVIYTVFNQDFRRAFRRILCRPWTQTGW
T7 sequence (P22909 whole entry): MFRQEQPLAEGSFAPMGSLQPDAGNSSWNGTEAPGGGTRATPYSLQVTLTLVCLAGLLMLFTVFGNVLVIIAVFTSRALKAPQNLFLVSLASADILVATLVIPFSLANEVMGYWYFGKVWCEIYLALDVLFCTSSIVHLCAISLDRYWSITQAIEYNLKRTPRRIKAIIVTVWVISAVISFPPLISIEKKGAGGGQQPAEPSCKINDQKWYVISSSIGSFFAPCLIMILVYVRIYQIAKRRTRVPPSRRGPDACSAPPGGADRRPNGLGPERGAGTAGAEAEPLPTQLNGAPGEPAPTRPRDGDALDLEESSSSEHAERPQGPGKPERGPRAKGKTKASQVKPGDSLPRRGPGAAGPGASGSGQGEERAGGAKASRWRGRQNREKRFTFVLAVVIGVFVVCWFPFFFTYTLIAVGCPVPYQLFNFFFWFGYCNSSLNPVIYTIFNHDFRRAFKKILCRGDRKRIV

[8] = molecular target: T2, Adrenergic receptor alpha-1; assay: Binding affinity towards Alpha-1 adrenergic receptor in rat cerebral cortex using [3H]prazosin as radioligand; format: tissue-based; outline: as §1
[9] = molecular target: T8, D(2) dopamine receptor (Rattus norvegicus, UniProt P61169); assay: Binding affinity towards Dopamine receptor D2 in rat striatum using [3H]spiperone as radioligand; format: tissue-based; outline: as §1
T8 sequence (P61169 whole entry): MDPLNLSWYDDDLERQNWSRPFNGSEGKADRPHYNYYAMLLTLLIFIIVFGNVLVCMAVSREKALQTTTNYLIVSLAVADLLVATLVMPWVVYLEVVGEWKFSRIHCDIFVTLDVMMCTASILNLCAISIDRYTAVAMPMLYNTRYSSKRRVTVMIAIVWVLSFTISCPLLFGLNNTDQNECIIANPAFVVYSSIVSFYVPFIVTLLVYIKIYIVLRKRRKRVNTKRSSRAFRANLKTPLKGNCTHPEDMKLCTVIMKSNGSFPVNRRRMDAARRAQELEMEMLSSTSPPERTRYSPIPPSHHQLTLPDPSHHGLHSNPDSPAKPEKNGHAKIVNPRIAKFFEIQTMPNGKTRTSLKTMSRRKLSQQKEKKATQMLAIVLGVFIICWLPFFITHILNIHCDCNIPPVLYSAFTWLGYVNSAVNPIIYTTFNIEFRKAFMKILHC

[10] = molecular target: T9, Adrenergic receptor alpha-2 (Rattus norvegicus) (UniProt P22086+P19328+P22909); conditions: Vas deferens
[11] = molecular target: T9, Adrenergic receptor alpha-2 (Rattus norvegicus); conditions: Vas deferens; remark: listed apart in the source
[12] = molecular target: T9, Adrenergic receptor alpha-2 (Rattus norvegicus); assay: as §4; format: tissue-based; outline: as §1
[13] = molecular target: T4, Alpha-1A adrenergic receptor; assay: Binding affinity towards Alpha-1A adrenergic receptor in rat hippocampus (+ 10 uM) […] membrane using [3H]prazosin as radioligand; format: tissue-based; outline: as §2
[14] = molecular target: T5, Alpha-1A adrenergic receptor; assay: Binding affinity towards Alpha-1A adrenergic receptor in bovine brain using [3H]-prazosin as radioligand; outline: as §3
[15] = molecular target: T8, D(2) dopamine receptor; assay: In vitro inhibitory activity against [3H]spiperone binding to Dopamine receptor D2

SMILES: COc1cccc(OC)c1OCCNC[C@H]1Oc2ccccc2O[C@@H]1c1ccc(C)cc1
- Ki [1]: 1260 nM
- pA2 [2]: 7.59
- Ki [3]: 191 nM
- Ki [4]: 40.3 nM
- Ki [5]: 8.34 nM
- Ki [6]: 774 nM
- Ki [7]: 2142 nM
- Ki [8]: 121.2 nM
- Ki [9]: 827 nM
- -Log KB [10]: < 5

SMILES: COc1cccc(OC)c1OCCNC[C@@H]1Oc2ccccc2O[C@H]1c1ccc(C)cc1
- Ki [1]: 889 nM
- pA2 [2]: 8.92
- Ki [3]: 6.57 nM
- Ki [4]: 1.76 nM
- Ki [5]: 0.35 nM
- Ki [6]: 62.6 nM
- Ki [7]: 4293 nM
- Ki [8]: 9.97 nM
- Ki [9]: 86.5 nM
- -Log KB [10]: < 5

SMILES: COC(=O)C1=C(C)NC(C)=C(C(=O)OCCCN2CCC(c3ccccc3)(c3ccccc3)CC2)[C@H]1c1cccc([N+](=O)[O-])c1 [NIGULDIPINE]
- Ki [7]: 1611 nM

Second part, the molecule after the results:

- Ki [1]: 7.26 nM
- pA2 [2]: 9.13
- Ki [3]: 6.26 nM
- Ki [4]: 1.29 nM
- Ki [5]: 0.62 nM
- Ki [7]: 14.72 nM
- Ki [8]: 8.72 nM
- Ki [9]: 123 nM
- -Log KB [11]: 6.29
SMILES: COc1cccc(OC)c1OCCNCC1COc2ccccc2O1 (stereo not given)

- Ki [1]: 606 nM
- Affinity [12]: 3.5 µM
- pA2 [2]: 8.67
- Ki [3]: 11.8 nM
- Ki [13]: 5.32 nM
- Ki [14]: 0.91 nM
- Ki [6]: 103 nM
- Ki [8]: 17.03 nM
- -Log KB [10]: < 5
- Ki [15]: 82.3 nM
SMILES: COc1cccc(OC)c1OCCNCC1Oc2ccccc2OC1c1ccc(C)cc1 (racemic)
